Data on 17 compounds can be found in PubChem BioAssay.

Assay [1] in a line: hit retest on RPL19A-GFP reporter strain – cell-based, S. cerevisiae, flow cytometry, cherry picks, mother/daughter gates, confirmation (AID 2270;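 active = GFP response below 50% of the DMSO control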). The note with it: 3 h, at 10 µM, stronger effect = lower value, 100 = same GFP as DMSO wells.
Assay [2] is described as follows: yeast TOR pathway reporter LAP4-GFP change – cell-based, cherry picks, flow cytometry, mother/daughter gates, confirmation (AID 2271;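 active = GFP response above 150% of the DMSO control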;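 note: ratio of sample to DMSO plate mean so 100% equals DMSO level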). The note with it: S. cerevisiae LAP4-GFP strain, 3 h, at 10 µM, stronger effect = higher value, 100 means same as DMSO control. A digest of the protocol: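 System: Alexa 633-stained baker's yeast GFP-fusion strain / Medium: synthetic complete (SC) yeast growth medium / Doses: compound at 10 µM, single point / Times: 3 h treatment at 30 °C with rotation / Detection: HT flow cytometry, GFP fluorescence channel / Benchmarks: DMSO-only negative wells, rapamycin 400 ng/mL positive wells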
On the technique in general: In flow cytometry, cells or beads pass a laser one at a time.

A short description of assay [3]: TOR pathway reporter MEP2-GFP, retest of hits – S. cerevisiae, flow cytometry GFP, cherry picks, confirmation (AID 2272;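 active = GFP response above 150% of the DMSO control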;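 note: ratio of well signal to plate DMSO mean so 100% equals DMSO level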). The note with it: S. cerevisiae MEP2-GFP strain, 3 h, at 10 µM, stronger effect = higher value.
Assay [4] in a line: yeast AGP1-GFP fluorescence change, single-dose – cell-based, flow cytometry, S. cerevisiae, cherry picks, confirmation (AID 2273).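 Note: median GFP channel fluorescence over the whole cell population gate.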 The note with it: S. cerevisiae AGP1-GFP strain, 3 h, at 10 µM.
Assay [5] is described as follows: TOR pathway CIT2 reporter hit retest – S. cerevisiae, GFP fusion, cherry picks, mother/daughter gates, confirmation (AID 2274). The note with it: S. cerevisiae CIT2-GFP strain, flow cytometry, 3 h, at 10 µM, stronger effect = higher value.
[6] abbreviates: measured here: daughter cell gate.
[7] abbreviates: measured here: mother cell gate.
[8] abbreviates: measured here: daughter cell gate response.
[9] abbreviates: measured here: mother cell gate response.

Molecules are shown by their SMILES. The source made the active and inactive calls.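 Rule for the calls, unless noted: active = GFP response above 150% of the DMSO level; inconclusive = fewer than 70 events counted for a yeast strain; inactive = the rest.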

As for `CCCCOc1ccc(C(=O)N2CCN(c3ccc(N4CCOCC4)nn3)CC2)cc1`, the GFP response vs DMSO was 97.4% (inactive) in assay [1], 99.1% in assay [1] (setting [6]), 94.9% in assay [1] (setting [7]) and 98.3% (inactive) in assay [3]. Also, the values for the GFP response relative to DMSO in assay [2], in assay [2] (setting [8]) and in assay [2] (setting [9]) were 97.9% (inactive), 97.6% and 97.2%, respectively. Besides, the GFP response, % of DMSO was 97.2% (inactive) in assay [4], 98.3% (inactive) in assay [5], 101% in assay [5] (setting [6]) and 98.5% in assay [5] (setting [7]).
For `CC(C)(C)NC(=O)c1ccccc1-c1nc(-c2ccccc2Cl)no1`, the GFP response vs DMSO in assay [1] is 94.8% (inactive); in assay [1] (setting [6]), 95.9%; in assay [1] (setting [7]), 93.2%; in assay [3], 107% (inactive). The figures for the GFP response relative to DMSO in assay [2], in assay [2] (setting [8]) and in assay [2] (setting [9]) were 99.5% (inactive), 99.1% and 99.4%, respectively. Moreover, the GFP response, % of DMSO is 97.3% (inactive) in assay [4], 93% (inactive) in assay [5], 92% in assay [5] (setting [6]) and 93.2% in assay [5] (setting [7]).
On to `CCOc1ccc(-c2noc(-c3cccnc3)n2)cc1OC`, for which the GFP response vs DMSO in assay [1] is 97.2% (inactive); in assay [1] (setting [6]), 97.1%; in assay [1] (setting [7]) it was 96.4%; in assay [3], 100% (inactive). Further, the figures for the GFP response relative to DMSO in assay [2], in assay [2] (setting [8]) and in assay [2] (setting [9]) were 99.2% (inactive), 99.2% and 98.3%, respectively. The GFP response, % of DMSO in assay [4] was 95.6% (inactive); in assay [5], 104% (inactive); in assay [5] (setting [6]), 103%; in assay [5] (setting [7]) it was 98.5%.
As for `CC(=O)c1ccc(N2CCN(S(=O)(=O)c3ccc4c(c3)CC(C)N4C(C)=O)CC2)cc1` (configuration not stated), the GFP response vs DMSO in assay [1] was 95.8% (inactive); in assay [1] (setting [6]), 93.9%; in assay [1] (setting [7]), 91.9%; in assay [3], 103% (inactive). The GFP response relative to DMSO in assay [2] was 98.9% (inactive); in assay [2] (setting [8]), 97.5%; in assay [2] (setting [9]), 98.4%. Besides, the GFP response, % of DMSO in assay [4] was 98.8% (inactive); in assay [5], 104% (inactive); in assay [5] (setting [6]) it was 99.3%; in assay [5] (setting [7]), 103%.
Consider `O=[N+]([O-])/C=C/c1cn(Cc2ccccc2)c2ccccc12`, for which the GFP response vs DMSO in assay [1] is 103% (inactive); in assay [1] (setting [6]), 98.1%; in assay [1] (setting [7]), 98.2%; in assay [3] it was 102% (inactive). Moreover, the GFP response relative to DMSO was 134% (inactive) in assay [2], 131% in assay [2] (setting [8]) and 138% in assay [2] (setting [9]). In addition, the GFP response, % of DMSO in assay [4] is 98.3% (inactive); in assay [5], 96.5% (inactive); in assay [5] (setting [6]) it was 94.8%; in assay [5] (setting [7]), 91.2%.
On to `Cc1cc(N2CCC(C)CC2)n2nc(C)c(-c3ccccc3)c2n1`, for which the GFP response vs DMSO was 101% (inactive) in assay [1], 101% in assay [1] (setting [6]), 101% in assay [1] (setting [7]) and 104% (inactive) in assay [3]. In addition, the values for the GFP response relative to DMSO in assay [2], in assay [2] (setting [8]) and in assay [2] (setting [9]) were 97.7% (inactive), 93.6% and 97.5%, respectively. For the same compound, the GFP response, % of DMSO in assay [4] is 98.4% (inactive); in assay [5] it was 101% (inactive); in assay [5] (setting [6]) it was 102%; in assay [5] (setting [7]) it was 99.1%.
Turning to `CCOC(=O)C1=C(c2ccccc2)NC(=S)NC1c1cc([N+](=O)[O-])ccc1OC` (configuration not stated), the GFP response vs DMSO was 94% (inactive) in assay [1], 92.6% in assay [1] (setting [6]), 96.4% in assay [1] (setting [7]) and 96.2% (inactive) in assay [3]. The GFP response relative to DMSO in assay [2] is 97.9% (inactive); in assay [2] (setting [8]) it was 97.6%; in assay [2] (setting [9]), 97.2%. Also, the GFP response, % of DMSO in assay [4] is 95.2% (inactive); in assay [5] it was 99.7% (inactive); in assay [5] (setting [6]), 101%; in assay [5] (setting [7]), 99.7%.
Take `COc1ccc(/C=C/C(=O)c2c(O)cc(C)oc2=O)c(OC)c1`: the GFP response vs DMSO in assay [1] was 104% (inactive); in assay [1] (setting [6]), 101%; in assay [1] (setting [7]), 103%; in assay [3] it was 103% (inactive). In addition, the GFP response relative to DMSO is 102% (inactive) in assay [2], 101% in assay [2] (setting [8]) and 103% in assay [2] (setting [9]). Also, the GFP response, % of DMSO in assay [4] is 100% (inactive); in assay [5], 95.9% (inactive); in assay [5] (setting [6]), 95.6%; in assay [5] (setting [7]) it was 90.7%.
As for `COc1ccc2c(c1)c(/C=C/c1cc[n+](C)cc1)cn2C`, the GFP response vs DMSO is 105% (inactive) in assay [1], 107% in assay [1] (setting [6]), 106% in assay [1] (setting [7]) and 162% (inactive) in assay [3]. In addition, the results for the GFP response relative to DMSO in assay [2], in assay [2] (setting [8]) and in assay [2] (setting [9]) were 136% (inactive), 143% and 134%, respectively. The GFP response, % of DMSO in assay [4] is 111% (inactive); in assay [5] it was 150% (inactive); in assay [5] (setting [6]) it was 158%; in assay [5] (setting [7]) it was 145%.
As to `O=C(OCn1ncc(Br)c(Br)c1=O)c1c(F)cccc1F`, the GFP response vs DMSO in assay [1] is 93.3% (inactive); in assay [1] (setting [6]), 94%; in assay [1] (setting [7]), 90.6%; in assay [3], 98.8% (inactive). The GFP response relative to DMSO in assay [2] was 168% (active); in assay [2] (setting [8]), 153%; in assay [2] (setting [9]), 175%. Further, the GFP response, % of DMSO was 116% (inactive) in assay [4], 97.2% (inactive) in assay [5], 105% in assay [5] (setting [6]) and 88.8% in assay [5] (setting [7]).
For the compound `OC1(c2ccc(F)cc2)CSC(=Nc2cccnc2)N1Cc1ccco1` (configuration not stated), the GFP response vs DMSO in assay [1] is 98% (inactive); in assay [1] (setting [6]), 99.6%; in assay [1] (setting [7]) it was 98.7%; in assay [3] it was 110% (inactive). In addition, the GFP response relative to DMSO in assay [2] was 102% (inactive); in assay [2] (setting [8]) it was 99.7%; in assay [2] (setting [9]), 104%. The GFP response, % of DMSO is 104% (inactive) in assay [4], 108% (inactive) in assay [5], 106% in assay [5] (setting [6]) and 108% in assay [5] (setting [7]).
Regarding `COc1ccc(C(=O)/C=C2/C(=O)Nc3ccccc32)cc1`, the GFP response vs DMSO was 86.7% (inactive) in assay [1], 88.1% in assay [1] (setting [6]), 82.7% in assay [1] (setting [7]) and 96.2% (inactive) in assay [3]. The GFP response relative to DMSO in assay [2] was 133% (inactive); in assay [2] (setting [8]) it was 122%; in assay [2] (setting [9]), 139%. Further, the GFP response, % of DMSO in assay [4] is 95.4% (inactive); in assay [5], 98.3% (inactive); in assay [5] (setting [6]), 97.2%; in assay [5] (setting [7]), 91.4%.
For the compound `Cc1[nH]c2ccccc2c1C(=O)C(C)OC(=O)C1CCC1` (configuration not stated), the GFP response vs DMSO in assay [1] is 98.2% (inactive); in assay [1] (setting [6]), 98.1%; in assay [1] (setting [7]), 97.8%; in assay [3] it was 110% (inactive). The results for the GFP response relative to DMSO in assay [2], in assay [2] (setting [8]) and in assay [2] (setting [9]) were 100% (inactive), 101% and 100%, respectively. In addition, the GFP response, % of DMSO was 105% (inactive) in assay [4], 106% (inactive) in assay [5], 103% in assay [5] (setting [6]) and 106% in assay [5] (setting [7]).
As for `COc1ccc(N2C(=O)C(Cl)=C(NCc3ccccc3)C2=O)cc1`, the GFP response vs DMSO was 96.5% (inactive) in assay [1], 93% in assay [1] (setting [6]), 95.9% in assay [1] (setting [7]) and 99.3% (inactive) in assay [3]. Besides, the GFP response relative to DMSO was 111% (inactive) in assay [2], 111% in assay [2] (setting [8]) and 112% in assay [2] (setting [9]). Besides, the GFP response, % of DMSO in assay [4] is 95.9% (inactive); in assay [5], 91.7% (inactive); in assay [5] (setting [6]), 92.3%; in assay [5] (setting [7]) it was 90.4%.
With `N#Cc1cc([N+](=O)[O-])c(-n2nnc3ccccc32)c([N+](=O)[O-])c1`, the GFP response vs DMSO in assay [1] is 92.8% (inactive); in assay [1] (setting [6]), 94.7%; in assay [1] (setting [7]), 88.8%; in assay [3] it was 90.5% (inactive). For the same compound, the GFP response relative to DMSO is 172% (active) in assay [2], 149% in assay [2] (setting [8]) and 184% in assay [2] (setting [9]). Further, the GFP response, % of DMSO in assay [4] is 98.2% (inactive); in assay [5], 100% (inactive); in assay [5] (setting [6]) it was 99.2%; in assay [5] (setting [7]), 93.2%.
On to `CN1CCN(C(=O)CC2C(=O)NCCN2Cc2ccc(-c3ccccc3)cc2)CC1` (configuration not stated), for which the GFP response vs DMSO in assay [1] was 96.2% (inactive); in assay [1] (setting [6]), 96.2%; in assay [1] (setting [7]) it was 98.5%; in assay [3] it was 97.5% (inactive). The GFP response relative to DMSO in assay [2] is 100% (inactive); in assay [2] (setting [8]), 102%; in assay [2] (setting [9]), 99.5%. Besides, the GFP response, % of DMSO in assay [4] is 99.7% (inactive); in assay [5], 97.8% (inactive); in assay [5] (setting [6]) it was 100%; in assay [5] (setting [7]), 99.1%.
As to `NC(=O)CSCc1c(Cl)cccc1Cl`, the GFP response vs DMSO in assay [1] was 101% (inactive); in assay [1] (setting [6]), 100%; in assay [1] (setting [7]), 101%; in assay [3], 109% (inactive). Moreover, the GFP response relative to DMSO in assay [2] is 105% (inactive); in assay [2] (setting [8]), 103%; in assay [2] (setting [9]), 108%. Moreover, the GFP response, % of DMSO is 97.2% (inactive) in assay [4], 93.9% (inactive) in assay [5], 94.8% in assay [5] (setting [6]) and 92.3% in assay [5] (setting [7]).
